GPR7 antag – blocks human GPR7 receptor signaling | P48145 | GPR7-expressing cells, fluorescence antagonist assay | inhibition, % at 4.4 µM | 290,000 compounds, 1.1% hits | AID 1861; in the data active means inhibition above about 16%, passing the limit was not always enough;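 further: cells stimulated with the agonist NPW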
Target sequence (P48145 whole entry, looked up): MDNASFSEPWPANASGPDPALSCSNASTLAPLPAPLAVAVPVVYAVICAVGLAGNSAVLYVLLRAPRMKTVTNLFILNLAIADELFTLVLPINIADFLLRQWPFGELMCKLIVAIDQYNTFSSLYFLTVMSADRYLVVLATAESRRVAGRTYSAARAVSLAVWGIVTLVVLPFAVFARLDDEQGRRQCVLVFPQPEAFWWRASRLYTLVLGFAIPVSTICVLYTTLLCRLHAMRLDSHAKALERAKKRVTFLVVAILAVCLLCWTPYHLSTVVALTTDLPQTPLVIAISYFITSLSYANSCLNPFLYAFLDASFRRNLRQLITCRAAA
CHO parental Ca – counter-screen: ATP calcium response change in parental CHO cells; parental CHO-K1, ATP-induced calcium, Fluo-8 fluorescence; inhibition, % at 5.6 µM; AID 463079; 330,000 compounds, 0.63% hits;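 active means inhibition above that plate's mean sample inhibition plus 3 SD, cut at about 26% in these data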
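material = parental CHO cells | also added = ATP as calcium-mobilizing challenge | dosing = single point at 5.6 µM | detection = intracellular calcium via Fluo-8 no-wash fluorescent dye | read-out = % inhibition | benchmarks = low control ATP plus DMSO, high control DMSO only | repeats = one well per compound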
EP2 mod – modulates human prostaglandin E2 receptor EP2 signaling. P43116. EP2-expressing cells, cAMP HTRF FRET, PGE2 co-stimulation. induction, % at 25 µM. 260,000 compounds, 0.83% hits. AID 940;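 active means compounds whose cAMP rise, as percent of the full-agonist control response, exceeds 60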;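 further: rat C6 glioma line stably carrying human EP2 under a CMV promoter; the protocol text gives 20 µM as final concentration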
OX1R antag-1 – OX1R (human) antagonism; OX1R-expressing cells, FRET antagonist read-out; inhibition, % at 6.6 µM; AID 485270; 330,000 compounds, 1.8% hits; O43613; in the data active means inhibition mostly above about 38%, no sharp cut-off; inactive means mostly below about 40%
Target sequence (O43613 whole entry, looked up): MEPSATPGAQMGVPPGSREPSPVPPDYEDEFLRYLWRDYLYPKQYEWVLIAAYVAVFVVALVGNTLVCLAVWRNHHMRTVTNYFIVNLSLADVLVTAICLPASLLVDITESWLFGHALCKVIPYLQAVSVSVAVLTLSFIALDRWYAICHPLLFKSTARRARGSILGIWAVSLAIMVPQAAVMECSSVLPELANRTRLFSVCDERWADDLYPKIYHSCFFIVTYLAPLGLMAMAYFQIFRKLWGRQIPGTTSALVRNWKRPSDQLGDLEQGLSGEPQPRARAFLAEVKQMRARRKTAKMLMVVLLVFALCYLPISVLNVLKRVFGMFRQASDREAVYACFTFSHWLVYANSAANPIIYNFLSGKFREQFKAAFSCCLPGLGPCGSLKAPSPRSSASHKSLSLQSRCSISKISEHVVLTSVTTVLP
EP2 antag – inhibitors of human EP2 prostaglandin E2 receptor; inhibition, % at 25 µM; C6 glioma cells expressing human EP2, cAMP TR-FRET; cells stimulated with saturating PGE2; 260,000 compounds, 0.52% hits; AID 1422; P43116;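 active means percent inhibition above 40 after rounding to a whole number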;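 further: rat C6 glioma host cells with rolipram phosphodiesterase inhibitor present; the protocol text gives 20 µM as final concentration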
OX1R antag-2 – blocks the human orexin 1 receptor. CHO/OX1R cells, Fluo-8 calcium fluorescence, orexin A. AID 434989. 330,000 compounds, 0.43% hits. inhibition, % at 5 µM;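 active means inhibition above its plate's threshold, mean inhibition of all tested compounds on the plate plus 3 SD, cut at about 37% in these data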
EP2 cAMP induct – human EP2 receptor cAMP induction, negative in counter-screens | 1,300 compounds, 47% hits | shares compounds with EP2 mod | C6 glioma EP2 cells, cAMP HTRF induction; plus low (about EC15) PGE2 agonist | calls only at 20 µM (by protocol);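 active means cAMP induction above 50% in the main assay while under 30% in all four parallel counter assays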;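 further: rat C6 glioma cells stably expressing human EP2 receptor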
GPR7 antag conf – confirmation of human GPR7 antagonists | shares compounds with GPR7 antag | GPR7-expressing cells, calcium fluorescence antagonist mode | inhibition, % at 4.4 µM | 2,400 compounds, 52% hits | AID 1952; in the data active means inhibition above about 24%;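 further: stimulated with the GPR7 agonist NPW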
MCHR1 antag – counter-screen for GPR7 antagonists: antagonists of human MCHR1 | inhibition, % at 4.4 µM | shares compounds with GPR7 antag | AID 2148 | 2,400 compounds, 62% hits | MCHR1-expressing cells, fluorescence antagonist assay; in the data active means inhibition above about 22%
OX1R Ca confirm – OX1R (human) antagonism, confirmed; inhibition, % at 5 µM; 1,100 compounds, 38% hits; CHO/OX1R cells, orexin A calcium Fluo-8 fluorescence; shares compounds with OX1R antag-2; AID 492963; in the data active means inhibition above about 29%
CHO Ca triplic – counter-screen for OX1R antagonists: effect in parental CHO cells | parental CHO-K1, ATP-induced calcium, Fluo-8 fluorescence | shares compounds with OX1R antag-2 | 1,100 compounds, 9.3% hits | AID 492965 | inhibition, % at 5.6 µM;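 active means inhibition above a per-plate limit, the mean inhibition of that plate's test compounds plus 3 SD, cut at about 25% in these data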
OX1R HTRF conf – OX1R (human) antagonism, HTRF confirmed; shares compounds with OX1R antag-1; OX1R-expressing cells, HTRF antagonist assay; inhibition, % at 6.6 µM; 1,800 compounds, 49% hits; AID 492964; in the data active means inhibition above about 55%;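 further: CHO cells expressing OX1R stimulated with orexin A at about EC80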
CHO-K1 HTRF – signal in parental CHO-K1 cells, OX1R antagonist counter-screen; inhibition, % at 6.6 µM; HTRF counterscreen; 1,800 compounds, 48% hits; shares compounds with OX1R antag-1; in the data active means inhibition above about 17%
A number is an active result; i = inactive; nt = not tested or not shown; + = active, no number. In the library only some 3.7% were active in any assay of this set; here they are far more common.

SMILES	GPR7 antag	CHO parental Ca	EP2 mod	OX1R antag-1	EP2 antag	OX1R antag-2	EP2 cAMP induct	GPR7 antag conf	MCHR1 antag	others
CC(=O)Oc1c(C)cc(Cl)cc1C(=O)Nc1ccc([N+](=O)[O-])cc1Cl	25	i	i	71	i	i	nt	59	62
O=C(c1ccc([N+](=O)[O-])o1)N(Cc1nnc(-c2ccccc2Cl)o1)C1CC1	nt	i	nt	i	nt	i	nt	nt	nt
O=C1CC(=Nc2ccccc2)NN1c1ccccc1	i	i	i	i	i	i	nt	nt	nt
Clc1cccc(-c2nnc(SC/C=C/c3ccccc3)n2Cc2ccco2)c1	27	i	i	i	i	49	nt	44	72	OX1R Ca confirm=i;CHO Ca triplic=i
COC(=O)c1ccc(-c2ccco2)n1Cc1cccc(C)c1	i	i	77	i	i	i	+	nt	nt
CC(c1nccs1)N(C)C(=O)c1ccc(OC2CCN(CCc3ccccc3)CC2)cc1 (stereo unspecified)	i	i	nt	i	nt	i	nt	nt	nt
CC(C)NC(=O)NC(=O)CSc1nnc(COc2ccccc2F)n1C(C)C1CC2CCC1C2 (stereo unspecified)	32	70	i	i	i	i	i	28	54
Cc1cc(C)nc(/N=C(\N)Nc2ccc(SC(F)F)cc2)n1	64	i	i	i	i	i	nt	68	78	OX1R Ca confirm=64;CHO Ca triplic=i
CCOC(=O)CC(=O)CSc1ncnc2c1oc1ccccc12	i	i	67	i	nt	i	i	nt	nt	OX1R Ca confirm=i;CHO Ca triplic=i
CN(CCNC(=O)CN1C(=O)CSc2ccc(S(=O)(=O)N3CCCC3)cc21)Cc1ccccc1	i	i	i	i	i	i	nt	nt	nt
Cc1cccc(-c2nc(=S)c3c(n2Cc2ccco2)CCCC3)c1	28	i	66	i	i	i	i	i	i
CCCn1c2ccccc2c2nc3ccccc3nc21	i	i	78	i	i	i	+	nt	nt	OX1R Ca confirm=i;CHO Ca triplic=i
COC(=O)C1=C(C)N(Cc2ccccc2)C(=NCc2ccccc2)N[C@H]1c1cccc(F)c1	51	i	nt	i	nt	i	nt	55	59	OX1R Ca confirm=33;CHO Ca triplic=i
C=CCN1C(=O)/C(=C/c2ccc(O)c(OC)c2)S/C1=N/c1nccs1	i	i	70	89	i	i	+	nt	nt	OX1R Ca confirm=36;CHO Ca triplic=i;OX1R HTRF conf=66;CHO-K1 HTRF=i
CCOc1ccc([N+](=O)[O-])cc1CNC1CCCCCCC1	54	i	nt	i	nt	i	nt	38	i
COc1ccc(NS(=O)(=O)c2ccc(OC)c(N(C)S(=O)(=O)c3ccc(Cl)cc3)c2)cc1	27	i	i	i	i	61	nt	29	52	OX1R Ca confirm=i;CHO Ca triplic=25
O=C(c1ccc2c(c1)OCO2)N(Cc1cccs1)C1(C(=O)NC2CCCCC2)CCCCC1	31	i	71	i	i	i	i	40	59
COc1ccc(N2CC(NS(=O)(=O)c3ccc(F)cc3)CC2=O)cc1 (stereo unspecified)	nt	i	nt	i	nt	i	nt	nt	nt
CCOC(=O)CSc1nnc(Cc2ccccc2)n1-c1ccc(C)cc1	i	i	i	i	i	i	nt	nt	nt
CCOc1ccc(OCC)c(S(=O)(=O)NNC(=O)c2c(C)nc3ccccn23)c1	i	i	i	i	i	i	nt	nt	nt
O=C(Cc1ccc(Cl)cc1)NC1CC1	i	i	i	i	i	i	nt	nt	nt
C=C(C)COc1ccc2c(c1)CC[C@@H]1[C@H]3C/C(=N/O)C(=O)[C@]3(C)CC[C@@H]21	nt	nt	63	nt	i	nt	i	nt	nt
O=C(Nc1ccc(S(=O)(=O)N2CCCC2)cc1)c1ccc(CN2CCc3ccccc3C2)cc1	28	38	i	i	i	49	nt	47	63
CC(=O)N1N=C(c2cccs2)CC1c1ccc(Br)cc1 (stereo unspecified)	i	i	nt	i	nt	i	nt	nt	nt
O=c1nc(-c2ccccc2)cn[nH]1	i	i	i	148.3	i	i	nt	nt	nt	OX1R HTRF conf=i;CHO-K1 HTRF=36.8
SMILES	GPR7 antag	CHO parental Ca	EP2 mod	OX1R antag-1	EP2 antag	OX1R antag-2	EP2 cAMP induct	GPR7 antag conf	MCHR1 antag	others
CC(=O)Nc1ccc(NC(=O)C(C)OC(=O)CCC(=O)c2ccc(F)cc2)cc1 (stereo unspecified)	i	i	i	i	i	i	nt	nt	nt
CCCC(=O)Nc1ccccc1Sc1ncnc2scc(-c3ccccc3)c12	i	i	67.9	i	i	i	i	nt	nt
COc1ccc(-c2cc(=O)c3ccccc3s2)cc1	35	i	i	83	i	i	nt	i	27	OX1R HTRF conf=85;CHO-K1 HTRF=i
CCCCNC(=O)c1onc(CSc2ccc(C)c(C)c2)c1C(=O)O	i	i	i	i	i	i	nt	nt	nt
O=C(CN1CCCCC1)N1c2ccccc2Oc2ccccc21	i	i	i	i	i	i	nt	nt	nt
CCNC(=S)N(CCc1c(C)[nH]c2ccc(Cl)cc12)Cc1cccnc1	i	i	nt	i	nt	i	nt	nt	nt
COc1ccc(NC(=O)Cn2cccc2)cc1Cl	i	i	i	i	i	i	nt	nt	nt
COc1ccc(-c2cc(-c3ccc(Cl)cc3)n[nH]2)c(O)c1	i	i	nt	i	nt	i	nt	nt	nt
CCn1c2ccc(F)cc2c2nc3ccccc3nc21	i	i	i	i	i	i	i	nt	nt	OX1R Ca confirm=i;CHO Ca triplic=i
Cc1ccc(N/C(C(Cl)=C(Cl)Cl)=C(/Cl)[N+](=O)[O-])c(C)c1	i	nt	72.9	nt	i	nt	+	nt	nt
CCOC(=O)C1=C(CC)OC(N)=C(C#N)C1c1ccsc1 (stereo unspecified)	i	i	i	i	i	i	i	nt	nt
Cc1ccc(-c2nnc(N3CCC(C)CC3)c3ccccc23)cc1	i	i	74	i	i	i	i	nt	nt
COc1ccc(CN2C(=O)CN=C2Nc2cc(C)ccc2C)cc1	i	i	70	i	i	i	i	nt	nt
O=C(c1cc[n+]([O-])cc1)N1CCc2c([nH]c3ccccc23)C1c1ccccc1Cl (stereo unspecified)	31	i	i	i	i	i	nt	i	i
COc1ccc(NC2=C(Cl)C(=O)N(CCc3ccccc3)C2=O)cc1	i	i	i	i	i	i	nt	nt	nt
Cc1ccc(NCc2ccccc2OCc2ccccc2F)cc1	i	i	76	i	i	i	i	nt	nt
CC(c1ccco1)N(C(=O)c1ccccc1NS(=O)(=O)c1ccc(Cl)c([N+](=O)[O-])c1)c1ccccn1 (stereo unspecified)	24	i	i	98	i	i	nt	i	31	OX1R HTRF conf=i;CHO-K1 HTRF=i
